Laboratory results as given in ChEMBL document CHEMBL4680304, “Synthesis and evaluation of new phenyl acrylamide derivatives as potent non-nucleoside anti-HBV agents” (Bioorg Med Chem, 2021).
pIC50: −log10 of the molar value.

Legend:
[1] = Cytotoxicity against human HepG2 2.2.15 cell line assessed as cell viability measured after 72 hrs by MTT assay; type: cell-based; conditions: HepG2 2.2.15 cells
Method in brief: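 HepG2 2.2.15 cells were precultured for 24 h, then incubated with compound for 72 h. Viability was read as MTT absorbance at 490 nm relative to untreated cells on the same plate. CC50 is the concentration causing 50% cell death.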

[2] = test system: Hepatitis B virus; assay: Antiviral activity against HBV infected in human HepG2 2.2.15 cells assessed as decrease in extracellular viral DNA level at 0.8 uM measured after incubation of 6 days by RT-PCR analysis; type: functional; conditions: HepG2 2.2.15, 144 h, time 6 day
Method in brief: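 HepG2 2.2.15 cells, which stably carry the HBV genome, were grown in DMEM with 10% FBS, penicillin/streptomycin and 0.38 mg/mL G418. They were seeded at 2×10^5/well and allowed to recover for 24 h. Cells were then exposed to 0.8 µM compound for 6 days, with medium changed every 2 days. HBV DNA was quantified by real-time PCR and expressed as % inhibition versus control.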

[3] = test system: Hepatitis B virus; assay: Antiviral activity against lamivudine/entecavir-resistant HBV rtL180M/rtM204V/rtT184L mutant infected in human HepG2 2.2.15 cells assessed as inhibition of viral DNA replication measured after incubation of 72 hrs by RT-PCR analysis; type: functional, organism-based; conditions: for pIC50: HepG2 2.2.15, 72 h
Method in brief: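 HepG2 cells transiently transfected for 24 h with full-genome HBV plasmid carrying rtL180M + rtM204V + rtT184L, washed, then treated over a dose range for 72 h. HBV DNA replicative intermediates quantified by real-time PCR. IC50 is the concentration giving 50% inhibition of HBV DNA replication, as mean ± SD of triplicate experiments.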

[4] = test system: Hepatitis B virus; assay: Antiviral activity against HBV infected in human HepG2 2.2.15 cells assessed as inhibition of pregenomic RNA expression at 1 uM measured after incubation of 6 by RT-PCR analysis relative to control; type: functional; conditions: HepG2 2.2.15, 144 h, read-out: INH, time 6 day
Method in brief: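 HepG2 2.2.15 cells were seeded at 6×10^5/well in 6-well plates. They were incubated with 1 µM compound for 6 days. Total cellular RNA was then extracted and pgRNA copies/mL were measured by real-time PCR, giving % inhibition relative to untreated control.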

[5] = test system: Hepatitis B virus; assay: Antiviral activity against lamivudine/entecavir-resistant HBV rtL180M/rtM204V/rtT184L mutant infected in human HepG2 2.2.15 cells assessed as inhibition of viral DNA replication at 0.8 uM measured after incubation of 72 hrs by RT-PCR analysis relative to control; type: functional
Method in brief: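 HepG2 cells (2 × 10^5/well) plated 24 h, then transiently transfected for 24 h with plasmid carrying full-genome HBV with rtL180M + rtM204V + rtT184L (wild-type genome in parallel). Washed with PBS, then given fresh medium with compound for 72 h. Intracellular HBV DNA replicative intermediates extracted and quantified by real-time PCR against the wild-type group.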

[6] = Selectivity index, ratio of CC50 for human HepG2 2.2.15 to IC50 of antiviral activity against HBV infected in human HepG2 2.2.15 cells assessed as decrease in extracellular viral DNA level measured after incubation of 6 days by RT-PCR analysis; type: toxicity, cell-based; conditions: time 6 day, read-out: Selectivity Index
Method in brief: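 SI was calculated as the CC50 in HepG2 2.2.15 cells (72 h MTT) divided by the IC50 for HBV DNA inhibition. That IC50 came from HepG2 2.2.15 cells treated for 6 days with medium changed every 2 days, with HBV DNA quantified by real-time PCR.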

[7] = Selectivity index, ratio of CC50 for human HepG2 2.2.15 to IC50 of Antiviral activity against lamivudine/entecavir-resistant HBV rtL180M/rtM204V/rtT184L mutant infected in human HepG2 2.2.15 cells assessed as inhibition of viral DNA replication measured after incubation of 72 hrs by RT-PCR analysis relative to control; type: toxicity, cell-based; conditions: read-out: Selectivity Index
Method in brief: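 SI is CC50 divided by IC50. CC50 comes from MTT on HepG2 2.2.15 cells, 72 h exposure, absorbance at 490 nm relative to untreated cells. IC50 comes from HepG2 cells transiently transfected with rtL180M + rtM204V + rtT184L HBV plasmid and treated 72 h, with DNA replicative intermediates measured by real-time PCR, triplicate experiments.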

[8] = test system: Hepatitis B virus; assay: Antiviral activity against HBV infected in human HepG2 2.2.15 cells assessed as decrease in extracellular viral DNA level measured after incubation of 6 days by RT-PCR analysis; type: functional, organism-based; conditions: HepG2 2.2.15, 144 h
Method in brief: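 Cells were HepG2 2.2.15 (stable HBV genome), seeded at 2×10^5/well and recovered for 24 h. Dose-dependent exposure to compound lasted 6 days, with medium replaced every 2 days. HBV DNA was measured by real-time PCR. IC50 is the concentration giving 50% inhibition of HBV DNA replication, reported as mean ± SD of triplicate experiments.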

SMILES	CC50 at 72 h [1] [µM]	inhibition at 0.8 µM [2] [%]	also measured
O=C(N[C@H](CO)Cc1ccccc1)/C(NC(=O)c1ccc(F)cc1F)=C(/Br)c1ccccc1	> 100	58.1	–
O=C(N[C@H](CO)Cc1ccccc1)/C(NC(=O)c1ccc(Cl)cc1Cl)=C(/Br)c1ccccc1	> 100	88	inhibition [3]: Dose-dependent effect; pIC50 [3]: 6.74; inhibition at 1 µM [4]: 63.1%; inhibition at 0.8 µM [5]: 87%; selectivity ratio at 144 h [6]: > 526; selectivity ratio at 72 h [7]: > 556; pIC50 [8]: 6.72
Cc1ccccc1C(=O)N/C(C(=O)N[C@H](CO)Cc1ccccc1)=C(\Br)c1ccccc1	> 100	5.75	–
O=C(N[C@H](CO)Cc1ccccc1)/C(NC(=O)c1cccc(Cl)c1)=C(/Br)c1ccccc1	> 100	5.36	–
CC(=O)Oc1cccc(/C(Br)=C(/NC(=O)c2ccccc2)C(=O)N[C@H](CO)Cc2ccccc2)c1	> 100	32.4	–
CN(C)CCCOc1cccc(/C(Br)=C(/NC(=O)c2ccccc2)C(=O)N[C@H](CO)Cc2ccccc2)c1	85.6	37.7	–
Cc1cc(F)ccc1C(=O)N/C(C(=O)N[C@H](CO)Cc1ccccc1)=C(\Br)c1ccccc1	> 100	83.2	selectivity ratio at 144 h [6]: > 303; pIC50 [8]: 6.48
O=C(N[C@H](CO)Cc1ccccc1)/C(NC(=O)c1ccccc1)=C(/Br)c1cccc(C(F)(F)F)c1	> 100	23.1	–
Cc1ccc(C(=O)N/C(C(=O)N[C@H](CO)Cc2ccccc2)=C(\Br)c2ccccc2)cc1	> 100	47.4	–
O=C(N[C@H](CO)Cc1ccccc1)/C(NC(=O)c1ccccc1)=C(/Br)c1cccc(F)c1	> 100	42.6	–
O=C(N[C@H](CO)Cc1ccccc1)/C(NC(=O)c1ccccc1)=C(/Br)c1cccc([N+](=O)[O-])c1	93.7	2.28	–
CN(C)CCOc1cccc(/C(Br)=C(/NC(=O)c2ccccc2)C(=O)N[C@H](CO)Cc2ccccc2)c1	94.7	58.4	–
COc1ccc(C(=O)N/C(C(=O)N[C@H](CO)Cc2ccccc2)=C(\Br)c2ccccc2)cc1	> 100	6.25	–
O=C(N[C@H](CO)Cc1ccccc1)/C(NC(=O)c1ccc(F)cc1)=C(/Br)c1ccccc1	> 100	74.9	inhibition [3]: Dose-dependent effect; pIC50 [3]: 6.37; inhibition at 0.8 µM [5]: 72.9%; selectivity ratio at 144 h [6]: > 263; selectivity ratio at 72 h [7]: > 232; pIC50 [8]: 6.42
O=C(N[C@H](CO)Cc1ccccc1)/C(NC(=O)c1cccc(Br)c1)=C(/Br)c1ccccc1	> 100	2.48	–
Cc1cccc(C(=O)N/C(C(=O)N[C@H](CO)Cc2ccccc2)=C(\Br)c2ccccc2)c1	> 100	2.94	–
O=C(N[C@H](CO)Cc1ccccc1)/C(NC(=O)c1ccccc1F)=C(/Br)c1ccccc1	> 100	33.6	–

SMILES	CC50 at 72 h [1] [µM]	inhibition at 0.8 µM [2] [%]	also measured
CCN(CC)CCOc1cccc(/C(Br)=C(/NC(=O)c2ccccc2)C(=O)N[C@H](CO)Cc2ccccc2)c1	83.6	56.5	–
O=C(N[C@H](CO)Cc1ccccc1)/C(NC(=O)c1ccc(Br)cc1)=C(/Br)c1ccccc1	> 100	43	–
O=C(N[C@H](CO)Cc1ccccc1)/C(NC(=O)c1ccccc1)=C(/Br)c1cccc(O)c1	99.5	29.6	–
O=C(N[C@H](CO)Cc1ccccc1)/C(NC(=O)c1ccc(F)cc1Cl)=C(/Br)c1ccccc1	> 100	56.1	–
COc1cccc(/C(Br)=C(/NC(=O)c2ccccc2)C(=O)N[C@H](CO)Cc2ccccc2)c1	> 100	48.9	–
O=C(N[C@H](CO)Cc1ccccc1)/C(NC(=O)c1cccc(F)c1)=C(/Br)c1ccccc1	> 100	9.07	–
Cc1cccc(/C(Br)=C(/NC(=O)c2ccccc2)C(=O)N[C@H](CO)Cc2ccccc2)c1	> 100	57.3	–
O=C(N[C@H](CO)Cc1ccccc1)/C(NC(=O)c1cc(Cl)cc(Cl)c1)=C(/Br)c1ccccc1	> 100	83.8	selectivity ratio at 144 h [6]: > 370; pIC50 [8]: 6.57
O=C(N[C@H](CO)Cc1ccccc1)/C(NC(=O)c1ccccc1)=C(/Br)c1cccc(Br)c1	> 100	14.4	–
COc1cccc(C(=O)N/C(C(=O)N[C@H](CO)Cc2ccccc2)=C(\Br)c2ccccc2)c1	> 100	4.89	–
O=C(N[C@H](CO)Cc1ccccc1)/C(NC(=O)c1ccc(F)c(F)c1)=C(/Br)c1ccccc1	> 100	73.7	selectivity ratio at 144 h [6]: > 208; pIC50 [8]: 6.32
O=C(N[C@H](CO)Cc1ccccc1)/C(NC(=O)c1ccccc1Br)=C(/Br)c1ccccc1	> 100	17.2	–
O=C(N[C@H](CO)Cc1ccccc1)/C(NC(=O)c1ccccc1)=C(/Br)c1cccc(Cl)c1	> 100	48.2	–
O=C(N[C@H](CO)Cc1ccccc1)/C(NC(=O)c1ccc(Cl)cc1)=C(/Br)c1ccccc1	> 100	70.7	selectivity ratio at 144 h [6]: > 232; pIC50 [8]: 6.37
COc1ccccc1C(=O)N/C(C(=O)N[C@H](CO)Cc1ccccc1)=C(\Br)c1ccccc1	> 100	11.9	–
O=C(N[C@H](CO)Cc1ccccc1)/C(NC(=O)c1ccccc1Cl)=C(/Br)c1ccccc1	> 100	13.9	–
